# In ChEMBL document CHEMBL1134364, “Antipsoriatic anthrones with modulated redox properties. 5. Potent inhibition of human keratinocyte growth, induction of keratinocyte differentiation, and reduced membrane damage by novel 10-arylacetyl-1,8-dihydroxy-9(10H)-anthracenones” (J Med Chem, 2001):
# Test system: not listed separately
# Assay: Partition coefficient (logP)
# Assay type: physicochemical
# Settings: octanol/water
row,Compound,logP
1,COc1ccc(CC(=O)C2c3cccc(O)c3C(=O)c3c(O)cccc32)cc1OC,3.77
2,COC(=O)c1ccc(CC(=O)C2c3cccc(O)c3C(=O)c3c(O)cccc32)cc1,4.07
3,O=C1c2c(O)cccc2C(C(=O)Cc2ccc(C(F)(F)F)cc2)c2cccc(O)c21,4.4
4,COc1ccccc1CC(=O)C1c2cccc(O)c2C(=O)c2c(O)cccc21,4.2
5,O=C1c2c(O)cccc2C(C(=O)Cc2c[nH]c3ccccc23)c2cccc(O)c21,3.77
6,CC(C)Cc1ccc(C(C)C(=O)C2c3cccc(O)c3C(=O)c3c(O)cccc32)cc1 (stereo not given),5.57
7,CC(C(=O)C1c2cccc(O)c2C(=O)c2c(O)cccc21)c1ccc(C(=O)c2ccccc2)cc1 (stereo not given),4.46
8,O=C1c2c(O)cccc2C(C(=O)Cc2ccc(F)cc2)c2cccc(O)c21,4.11
9,Cc1ccc(CC(=O)C2c3cccc(O)c3C(=O)c3c(O)cccc32)cc1,4.54

# More lines, now with the values ahead:
row,logP,Compound
1,4.17,CC(C)(C)OC(=O)Nc1ccc(CC(=O)C2c3cccc(O)c3C(=O)c3c(O)cccc32)cc1
2,5.02,O=C1c2c(O)cccc2C(C(=O)Cc2ccc(-c3ccccc3)cc2)c2cccc(O)c21
3,3.02,CN(O)C(=O)Cc1ccc(CC(=O)C2c3cccc(O)c3C(=O)c3c(O)cccc32)cc1
4,3.58,N#Cc1ccc(CC(=O)C2c3cccc(O)c3C(=O)c3c(O)cccc32)cc1
5,5.41,CCCCOc1ccc(CC(=O)C2c3cccc(O)c3C(=O)c3c(O)cccc32)cc1
6,3.29,Nc1ccc(CC(=O)C2c3cccc(O)c3C(=O)c3c(O)cccc32)cc1
7,4.51,CCOc1ccc(CC(=O)C2c3cccc(O)c3C(=O)c3c(O)cccc32)cc1
8,4.49,O=C1c2c(O)cccc2C(C(=O)Cc2ccc(Cl)cc2)c2cccc(O)c21
9,4.16,COc1cccc(CC(=O)C2c3cccc(O)c3C(=O)c3c(O)cccc32)c1
10,4.06,O=C1c2c(O)cccc2C(C(=O)Cc2ccc3c(c2)OCO3)c2cccc(O)c21
11,4.97,CCCOc1ccc(CC(=O)C2c3cccc(O)c3C(=O)c3c(O)cccc32)cc1
12,4.34,CCOC(=O)c1ccc(CC(=O)C2c3cccc(O)c3C(=O)c3c(O)cccc32)cc1

# Test system: not listed separately
# Assay: Concentration required to inhibit 50% growth of HaCaT cells
# Assay type: functional, cell-based
# Settings: Homo sapiens
# How it was run: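 HaCaT keratinocytes treated for 48 h. Proliferation read by counting dispersed cells under phase-contrast microscope. Growth inhibition tested for significance against control, N = 3, P < 0.01.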
row,Compound,IC50
1,COc1ccc(CC(=O)C2c3cccc(O)c3C(=O)c3c(O)cccc32)cc1OC,4.2 µM
2,COC(=O)c1ccc(CC(=O)C2c3cccc(O)c3C(=O)c3c(O)cccc32)cc1,1.8 µM
3,CC(C)(C)OC(=O)Nc1ccc(CC(=O)C2c3cccc(O)c3C(=O)c3c(O)cccc32)cc1,1.8 µM
4,O=C1c2c(O)cccc2C(C(=O)Cc2ccc(-c3ccccc3)cc2)c2cccc(O)c21,2.2 µM
5,CN(O)C(=O)Cc1ccc(CC(=O)C2c3cccc(O)c3C(=O)c3c(O)cccc32)cc1,0.7 µM
6,O=C1c2c(O)cccc2C(C(=O)Cc2ccc(C(F)(F)F)cc2)c2cccc(O)c21,1.6 µM
7,N#Cc1ccc(CC(=O)C2c3cccc(O)c3C(=O)c3c(O)cccc32)cc1,3.2 µM
8,COc1ccccc1CC(=O)C1c2cccc(O)c2C(=O)c2c(O)cccc21,1.6 µM
9,O=C1c2c(O)cccc2C(C(=O)Cc2c[nH]c3ccccc23)c2cccc(O)c21,0.8 µM
10,CCCCOc1ccc(CC(=O)C2c3cccc(O)c3C(=O)c3c(O)cccc32)cc1,1.2 µM
11,Nc1ccc(CC(=O)C2c3cccc(O)c3C(=O)c3c(O)cccc32)cc1,1.2 µM
12,CC(C)Cc1ccc(C(C)C(=O)C2c3cccc(O)c3C(=O)c3c(O)cccc32)cc1 (stereo not given),3.5 µM
13,CCOc1ccc(CC(=O)C2c3cccc(O)c3C(=O)c3c(O)cccc32)cc1,1.7 µM
14,CC(C(=O)C1c2cccc(O)c2C(=O)c2c(O)cccc21)c1ccc(C(=O)c2ccccc2)cc1 (stereo not given),0.9 µM
15,O=C1c2c(O)cccc2C(C(=O)Cc2ccc(Cl)cc2)c2cccc(O)c21,2.2 µM
16,COc1cccc(CC(=O)C2c3cccc(O)c3C(=O)c3c(O)cccc32)c1,2.7 µM
17,O=C1c2c(O)cccc2C(C(=O)Cc2ccc3c(c2)OCO3)c2cccc(O)c21,3.3 µM
18,CCCOc1ccc(CC(=O)C2c3cccc(O)c3C(=O)c3c(O)cccc32)cc1,1.6 µM
19,O=C1c2c(O)cccc2C(C(=O)Cc2ccc(F)cc2)c2cccc(O)c21,2.6 µM
20,CCOC(=O)c1ccc(CC(=O)C2c3cccc(O)c3C(=O)c3c(O)cccc32)cc1,1.3 µM
21,Cc1ccc(CC(=O)C2c3cccc(O)c3C(=O)c3c(O)cccc32)cc1,0.7 µM

# Test system: not listed separately
# Assay: Induction of Keratinocyte Differentiation in cross-linked envelope assay at 1 uM expressed as difference of the amount of cross-linked protein as a measure of HaCaT keratinocyte differentiation
# Assay type: functional, Homo sapiens
# Settings: not given
# How it was run: (§1)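 HaCaT cultures were 144 h post-confluent; medium replaced, compound added from DMSO stocks diluted in DMEM (final DMSO 0.2%), controls DMSO or medium alone, 48 h. Cells were detached with trypsin/EDTA, lysed in SDS/β-ME, dot-blotted, TCA-heated, Coomassie-stained and scanned. Value is cross-linked protein minus vehicle, per mg protein (Bradford), mean ± SEM of 3 experiments.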
row,Compound,Activity
1,O=C1c2c(O)cccc2C(C(=O)Cc2ccc(-c3ccccc3)cc2)c2cccc(O)c21,1.8 ug (mg of protein)-1
2,CN(O)C(=O)Cc1ccc(CC(=O)C2c3cccc(O)c3C(=O)c3c(O)cccc32)cc1,2.8 ug (mg of protein)-1
3,O=C1c2c(O)cccc2C(C(=O)Cc2c[nH]c3ccccc23)c2cccc(O)c21,1.8 ug (mg of protein)-1
4,CCCCOc1ccc(CC(=O)C2c3cccc(O)c3C(=O)c3c(O)cccc32)cc1,2.5 ug (mg of protein)-1
5,Nc1ccc(CC(=O)C2c3cccc(O)c3C(=O)c3c(O)cccc32)cc1,0 ug (mg of protein)-1
6,O=C1c2c(O)cccc2C(C(=O)Cc2ccc(F)cc2)c2cccc(O)c21,0.6 ug (mg of protein)-1
7,Cc1ccc(CC(=O)C2c3cccc(O)c3C(=O)c3c(O)cccc32)cc1,2.1 ug (mg of protein)-1

# Test system: not listed separately
# Assay: Induction of Keratinocyte Differentiation in cross-linked envelope assay at 10 uM expressed as difference of the amount of cross-linked protein as a measure of HaCaT keratinocyte differentiation
# Assay type: functional, Homo sapiens
# Settings: not given
# How it was run: as §1
row,Compound,Activity
1,O=C1c2c(O)cccc2C(C(=O)Cc2ccc(-c3ccccc3)cc2)c2cccc(O)c21,4.6 ug (mg of protein)-1
2,CN(O)C(=O)Cc1ccc(CC(=O)C2c3cccc(O)c3C(=O)c3c(O)cccc32)cc1,6.2 ug (mg of protein)-1
3,O=C1c2c(O)cccc2C(C(=O)Cc2c[nH]c3ccccc23)c2cccc(O)c21,6.2 ug (mg of protein)-1
4,CCCCOc1ccc(CC(=O)C2c3cccc(O)c3C(=O)c3c(O)cccc32)cc1,3.4 ug (mg of protein)-1
5,Nc1ccc(CC(=O)C2c3cccc(O)c3C(=O)c3c(O)cccc32)cc1,6.6 ug (mg of protein)-1
6,O=C1c2c(O)cccc2C(C(=O)Cc2ccc(F)cc2)c2cccc(O)c21,3.5 ug (mg of protein)-1
7,Cc1ccc(CC(=O)C2c3cccc(O)c3C(=O)c3c(O)cccc32)cc1,5.1 ug (mg of protein)-1

# Test system: not listed separately
# Assay: (§2) Induction of Keratinocyte Differentiation in cross-linked envelope assay at 5 uM expressed as difference of the amount of cross-linked protein as a measure of HaCaT keratinocyte differentiation
# Assay type: functional, Homo sapiens
# Settings: not given
# How it was run: as §1
row,Compound,Activity
1,O=C1c2c(O)cccc2C(C(=O)Cc2ccc(-c3ccccc3)cc2)c2cccc(O)c21,3.8 ug (mg of protein)-1
2,O=C1c2c(O)cccc2C(C(=O)Cc2c[nH]c3ccccc23)c2cccc(O)c21,4.9 ug (mg of protein)-1
3,CCCCOc1ccc(CC(=O)C2c3cccc(O)c3C(=O)c3c(O)cccc32)cc1,3.4 ug (mg of protein)-1
4,Nc1ccc(CC(=O)C2c3cccc(O)c3C(=O)c3c(O)cccc32)cc1,6 ug (mg of protein)-1
5,O=C1c2c(O)cccc2C(C(=O)Cc2ccc(F)cc2)c2cccc(O)c21,2.4 ug (mg of protein)-1
6,Cc1ccc(CC(=O)C2c3cccc(O)c3C(=O)c3c(O)cccc32)cc1,4.2 ug (mg of protein)-1

# Test system: HaCaT
# Assay: as §2
# Assay type: cell-based
# Settings: Homo sapiens
# How it was run: as §1
row,Compound,Activity (ug (mg of protein)-1)
1,CN(O)C(=O)Cc1ccc(CC(=O)C2c3cccc(O)c3C(=O)c3c(O)cccc32)cc1,5.5

# Test system: not listed separately
# Assay: (§3) Cytotoxic activity of LDH(mu) release in HaCaT cells was measured after treatment with 2 uM of the compound
# Assay type: functional, Homo sapiens
# Settings: not given
# How it was run: (§4)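 HaCaT cells treated with 2 µM compound. Membrane damage read as lactate dehydrogenase activity (mU) released into the culture medium. N = 3, SD < 10%.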
row,Compound,LDH
1,COC(=O)c1ccc(CC(=O)C2c3cccc(O)c3C(=O)c3c(O)cccc32)cc1,164 MU
2,COc1ccccc1CC(=O)C1c2cccc(O)c2C(=O)c2c(O)cccc21,125 MU
3,O=C1c2c(O)cccc2C(C(=O)Cc2c[nH]c3ccccc23)c2cccc(O)c21,174 MU
4,CCOc1ccc(CC(=O)C2c3cccc(O)c3C(=O)c3c(O)cccc32)cc1,142 MU
5,CC(C(=O)C1c2cccc(O)c2C(=O)c2c(O)cccc21)c1ccc(C(=O)c2ccccc2)cc1 (stereo not given),191 MU
6,CCCOc1ccc(CC(=O)C2c3cccc(O)c3C(=O)c3c(O)cccc32)cc1,132 MU
7,Cc1ccc(CC(=O)C2c3cccc(O)c3C(=O)c3c(O)cccc32)cc1,145 MU

# Test system: not listed separately
# Assay: as §3
# Assay type: cell-based
# Settings: human
# How it was run: as §4
row,Compound,LDH
1,CN(O)C(=O)Cc1ccc(CC(=O)C2c3cccc(O)c3C(=O)c3c(O)cccc32)cc1,199 MU

# Test system: not listed separately
# Assay: Inhibition of LTB4 biosynthesis in bovine polymorphonuclear leukocytes using nordihydroguaiaretic acid
# Assay type: functional, cell-based, Bos taurus
# Settings: not given
row,Compound,IC50
1,COc1ccc(CC(=O)C2c3cccc(O)c3C(=O)c3c(O)cccc32)cc1OC,22 µM
2,COC(=O)c1ccc(CC(=O)C2c3cccc(O)c3C(=O)c3c(O)cccc32)cc1,12 µM
3,O=C1c2c(O)cccc2C(C(=O)Cc2ccc(C(F)(F)F)cc2)c2cccc(O)c21,11 µM
4,O=C1c2c(O)cccc2C(C(=O)Cc2c[nH]c3ccccc23)c2cccc(O)c21,9 µM
5,CC(C(=O)C1c2cccc(O)c2C(=O)c2c(O)cccc21)c1ccc(C(=O)c2ccccc2)cc1 (stereo not given),9 µM
6,O=C1c2c(O)cccc2C(C(=O)Cc2ccc(F)cc2)c2cccc(O)c21,11 µM

# More lines, now with the values ahead:
row,IC50,Compound
1,2 µM,CC(C)(C)OC(=O)Nc1ccc(CC(=O)C2c3cccc(O)c3C(=O)c3c(O)cccc32)cc1
2,7 µM,O=C1c2c(O)cccc2C(C(=O)Cc2ccc(-c3ccccc3)cc2)c2cccc(O)c21
3,0.05 µM,CN(O)C(=O)Cc1ccc(CC(=O)C2c3cccc(O)c3C(=O)c3c(O)cccc32)cc1
4,9 µM,N#Cc1ccc(CC(=O)C2c3cccc(O)c3C(=O)c3c(O)cccc32)cc1
5,1.5 µM,CCCCOc1ccc(CC(=O)C2c3cccc(O)c3C(=O)c3c(O)cccc32)cc1
6,1 µM,Nc1ccc(CC(=O)C2c3cccc(O)c3C(=O)c3c(O)cccc32)cc1
7,1 µM,CCOc1ccc(CC(=O)C2c3cccc(O)c3C(=O)c3c(O)cccc32)cc1
8,1 µM,O=C1c2c(O)cccc2C(C(=O)Cc2ccc(Cl)cc2)c2cccc(O)c21
9,3 µM,COc1cccc(CC(=O)C2c3cccc(O)c3C(=O)c3c(O)cccc32)c1
10,1 µM,O=C1c2c(O)cccc2C(C(=O)Cc2ccc3c(c2)OCO3)c2cccc(O)c21
11,1 µM,CCCOc1ccc(CC(=O)C2c3cccc(O)c3C(=O)c3c(O)cccc32)cc1
12,6 µM,CCOC(=O)c1ccc(CC(=O)C2c3cccc(O)c3C(=O)c3c(O)cccc32)cc1

# Test system: not listed separately
# Assay: Deoxyribose degradation activity was measured as hydroxyl radical formation
# Settings: not given
row,Compound,Activity
1,COc1ccc(CC(=O)C2c3cccc(O)c3C(=O)c3c(O)cccc32)cc1OC,0.86
2,COC(=O)c1ccc(CC(=O)C2c3cccc(O)c3C(=O)c3c(O)cccc32)cc1,< 0.3
3,O=C1c2c(O)cccc2C(C(=O)Cc2c[nH]c3ccccc23)c2cccc(O)c21,< 0.3
4,CC(C(=O)C1c2cccc(O)c2C(=O)c2c(O)cccc21)c1ccc(C(=O)c2ccccc2)cc1 (stereo not given),< 0.3
5,O=C1c2c(O)cccc2C(C(=O)Cc2ccc(F)cc2)c2cccc(O)c21,< 0.3

# More lines, now with the values ahead:
row,Activity,Compound
1,0.97,CC(C)(C)OC(=O)Nc1ccc(CC(=O)C2c3cccc(O)c3C(=O)c3c(O)cccc32)cc1
2,< 0.3,O=C1c2c(O)cccc2C(C(=O)Cc2ccc(-c3ccccc3)cc2)c2cccc(O)c21
3,0.51,CN(O)C(=O)Cc1ccc(CC(=O)C2c3cccc(O)c3C(=O)c3c(O)cccc32)cc1
4,< 0.3,CCCCOc1ccc(CC(=O)C2c3cccc(O)c3C(=O)c3c(O)cccc32)cc1
5,1.43,Nc1ccc(CC(=O)C2c3cccc(O)c3C(=O)c3c(O)cccc32)cc1
6,< 0.3,CCOc1ccc(CC(=O)C2c3cccc(O)c3C(=O)c3c(O)cccc32)cc1
7,< 0.3,O=C1c2c(O)cccc2C(C(=O)Cc2ccc(Cl)cc2)c2cccc(O)c21
8,< 0.3,COc1cccc(CC(=O)C2c3cccc(O)c3C(=O)c3c(O)cccc32)c1
9,< 0.3,O=C1c2c(O)cccc2C(C(=O)Cc2ccc3c(c2)OCO3)c2cccc(O)c21
10,< 0.3,CCCOc1ccc(CC(=O)C2c3cccc(O)c3C(=O)c3c(O)cccc32)cc1
11,< 0.3,CCOC(=O)c1ccc(CC(=O)C2c3cccc(O)c3C(=O)c3c(O)cccc32)cc1
